In ChEMBL document CHEMBL4619723, “New CDK8 inhibitors as potential anti-leukemic agents - Design, synthesis and biological evaluation” (Bioorg Med Chem, 2020):
pEC50, pKd: −log10 of the molar value.

Tests used:
MOLM-13 = assay: cells; details: Homo sapiens, MOLM-13, 48 h
OCI-AML-3 = assay: cells; details: Homo sapiens, OCI-AML-3, 48 h
MV4-11 = assay: cells; details: Homo sapiens, MV4-11, 48 h
NRK = assay: cells; details: Rattus norvegicus, 48 h
H9c2 = assay: cells; details: Rattus norvegicus, H9c2, 48 h
[1] = target: Receptor-interacting serine/threonine-protein kinase 1 (Homo sapiens) (UniProt Q13546); assay: Inhibition of biotinylated ligand binding to wild-type human partial length RIPK1 (M1 to K305 residues) expressed in bacterial expression system at 50 nM measured after 1 hr by kinomescan assay relative to control
Procedure, shortened: (§1)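 Kinases expressed as tags on T7 phage grown in an E. coli BL21-derived host, with lysates cleared by centrifugation and filtration. Streptavidin beads carried biotinylated ligand and were blocked with biotin. Kinase, beads and compound were incubated in binding buffer (20% SeaBlock, 0.17x PBS, 0.05% Tween 20, 6 mM DTT) at room temperature for 1 h. Bound kinase was eluted with free ligand and quantified by qPCR. POC was set between DMSO (100%) and control compound (0%).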

[2] = target: Inhibitor of nuclear factor kappa-B kinase subunit epsilon (Homo sapiens) (UniProt Q14164); assay: Inhibition of biotinylated ligand binding to wild-type human full length IKKE (M1 to V716 residues) expressed in bacterial expression system at 50 nM measured after 1 hr by kinomescan assay relative to control
Inhibitor of nuclear factor kappa-B kinase subunit epsilon (Homo sapiens), sequence (Q14164 whole entry, the tested form may be a part): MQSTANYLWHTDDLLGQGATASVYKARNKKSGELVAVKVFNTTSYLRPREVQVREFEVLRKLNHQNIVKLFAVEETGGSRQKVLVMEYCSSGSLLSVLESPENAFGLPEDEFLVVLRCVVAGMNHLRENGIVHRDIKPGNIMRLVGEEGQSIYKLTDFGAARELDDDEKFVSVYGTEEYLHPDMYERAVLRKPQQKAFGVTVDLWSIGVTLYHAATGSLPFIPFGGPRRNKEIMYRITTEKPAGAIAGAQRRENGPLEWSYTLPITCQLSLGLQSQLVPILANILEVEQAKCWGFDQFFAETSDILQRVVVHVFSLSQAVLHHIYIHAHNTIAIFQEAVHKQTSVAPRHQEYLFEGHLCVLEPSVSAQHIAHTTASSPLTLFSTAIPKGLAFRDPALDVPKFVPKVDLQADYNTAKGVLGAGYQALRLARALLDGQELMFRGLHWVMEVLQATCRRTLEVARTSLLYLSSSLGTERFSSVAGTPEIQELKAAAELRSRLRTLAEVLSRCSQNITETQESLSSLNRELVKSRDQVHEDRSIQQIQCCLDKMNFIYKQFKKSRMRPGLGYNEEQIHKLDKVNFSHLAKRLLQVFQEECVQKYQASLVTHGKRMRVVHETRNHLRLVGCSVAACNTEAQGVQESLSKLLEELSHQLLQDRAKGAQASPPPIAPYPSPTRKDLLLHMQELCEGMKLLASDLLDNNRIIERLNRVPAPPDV
Procedure, shortened: as §1

[3] = target: Phosphatidylinositol 5-phosphate 4-kinase type-2 gamma (Homo sapiens) (UniProt Q8TBX8); assay: Inhibition of biotinylated ligand binding to wild-type human partial length PIP5K2C (M1 to A421 residues) expressed in mammalian expression system at 50 nM measured after 1 hr by kinomescan assay relative to control
Phosphatidylinositol 5-phosphate 4-kinase type-2 gamma (Homo sapiens), sequence (Q8TBX8 whole entry, the tested form may be a part): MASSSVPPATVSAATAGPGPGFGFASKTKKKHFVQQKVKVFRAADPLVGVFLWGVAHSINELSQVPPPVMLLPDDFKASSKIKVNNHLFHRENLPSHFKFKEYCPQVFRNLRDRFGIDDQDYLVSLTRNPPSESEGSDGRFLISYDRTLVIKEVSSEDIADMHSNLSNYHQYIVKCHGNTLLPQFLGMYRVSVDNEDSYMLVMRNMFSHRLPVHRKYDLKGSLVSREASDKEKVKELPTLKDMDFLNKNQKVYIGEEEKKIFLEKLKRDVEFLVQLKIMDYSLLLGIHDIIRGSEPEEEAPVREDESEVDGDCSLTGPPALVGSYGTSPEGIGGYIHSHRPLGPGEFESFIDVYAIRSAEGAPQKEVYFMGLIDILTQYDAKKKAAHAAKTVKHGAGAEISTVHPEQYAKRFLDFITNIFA
Procedure, shortened: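 Competition binding: compound (final 50 nM; 40x DMSO stocks) was incubated with kinase and biotinylated-ligand streptavidin beads in 20% SeaBlock, 0.17x PBS, 0.05% Tween 20 and 6 mM DTT at room temperature for 1 h. After washing, kinase was eluted with 0.5 μM non-biotinylated ligand for 30 min and measured by qPCR. Percent of control was referenced to DMSO (100%) and control compound (0%).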

[4] = target: Cyclin-dependent kinase 19 (Homo sapiens) (UniProt Q9BWU1); assay: Inhibition of biotinylated ligand binding to wild-type human partial length CDK11 (M1 to N360 residues) expressed in bacterial expression system at 50 nM measured after 1 hr by kinomescan assay relative to control
Cyclin-dependent kinase 19 (Homo sapiens), sequence (Q9BWU1 whole entry, the tested form may be a part): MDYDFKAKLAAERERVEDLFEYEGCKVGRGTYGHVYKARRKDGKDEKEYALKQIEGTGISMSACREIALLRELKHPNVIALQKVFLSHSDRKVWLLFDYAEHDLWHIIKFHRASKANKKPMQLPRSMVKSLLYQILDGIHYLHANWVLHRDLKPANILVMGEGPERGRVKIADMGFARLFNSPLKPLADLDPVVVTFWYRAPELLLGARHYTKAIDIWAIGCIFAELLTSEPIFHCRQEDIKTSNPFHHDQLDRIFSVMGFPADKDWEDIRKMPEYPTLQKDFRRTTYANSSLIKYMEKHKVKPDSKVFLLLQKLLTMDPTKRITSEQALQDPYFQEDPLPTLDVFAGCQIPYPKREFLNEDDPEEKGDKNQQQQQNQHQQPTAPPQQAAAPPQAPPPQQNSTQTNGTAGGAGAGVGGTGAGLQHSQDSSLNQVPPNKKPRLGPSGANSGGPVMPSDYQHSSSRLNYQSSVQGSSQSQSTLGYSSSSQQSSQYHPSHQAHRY
Procedure, shortened: (§2)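 T7 phage-tagged kinase lysates from E. coli BL21 were mixed with streptavidin beads carrying biotinylated ligand and 50 nM compound. Incubated 1 h at room temperature with shaking, washed, then eluted 30 min with 0.5 μM non-biotinylated ligand. Kinase was quantified by qPCR. POC = (test − positive)/(DMSO − positive) ×100, with a control compound as positive.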

[5] = target: T1, Cyclin-dependent kinase 8 (Homo sapiens, UniProt P49336); assay: Inhibition of biotinylated ligand binding to wild-type human partial length CDK8 (M1 to T360 residues) expressed in Escherichia coli BL21 at 50 nM measured after 1 hr by kinomescan assay relative to control
T1 sequence (P49336 whole entry, the tested form may be a part): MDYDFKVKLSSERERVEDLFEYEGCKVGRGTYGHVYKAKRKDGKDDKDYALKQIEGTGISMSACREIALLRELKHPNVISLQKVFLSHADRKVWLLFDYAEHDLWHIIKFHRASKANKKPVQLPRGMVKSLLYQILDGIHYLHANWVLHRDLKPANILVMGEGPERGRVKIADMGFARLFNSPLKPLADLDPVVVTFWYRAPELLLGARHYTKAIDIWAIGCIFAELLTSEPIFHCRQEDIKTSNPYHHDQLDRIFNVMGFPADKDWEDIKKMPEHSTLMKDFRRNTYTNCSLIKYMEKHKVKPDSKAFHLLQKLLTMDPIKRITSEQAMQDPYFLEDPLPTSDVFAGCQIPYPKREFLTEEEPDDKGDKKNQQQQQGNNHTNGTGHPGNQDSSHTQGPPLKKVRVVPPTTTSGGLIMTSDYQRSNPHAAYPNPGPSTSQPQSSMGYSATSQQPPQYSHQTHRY
Procedure, shortened: as §2

[6] = target: T1, Cyclin-dependent kinase 8; assay: Inhibition of biotinylated ligand binding to wild-type human partial length CDK8 (M1 to T360 residues) expressed in Escherichia coli BL21 measured after 1 hr by kinomescan assay
[7] = target: 1-phosphatidylinositol 3-phosphate 5-kinase (Homo sapiens) (UniProt Q9Y2I7); assay: Inhibition of biotinylated ligand binding to wild-type human partial length PIKFYVE (F1512 to C2098 residues) expressed in mammalian expression system at 50 nM measured after 1 hr by kinomescan assay relative to control
1-phosphatidylinositol 3-phosphate 5-kinase (Homo sapiens), sequence (Q9Y2I7 whole entry, the tested form may be a part): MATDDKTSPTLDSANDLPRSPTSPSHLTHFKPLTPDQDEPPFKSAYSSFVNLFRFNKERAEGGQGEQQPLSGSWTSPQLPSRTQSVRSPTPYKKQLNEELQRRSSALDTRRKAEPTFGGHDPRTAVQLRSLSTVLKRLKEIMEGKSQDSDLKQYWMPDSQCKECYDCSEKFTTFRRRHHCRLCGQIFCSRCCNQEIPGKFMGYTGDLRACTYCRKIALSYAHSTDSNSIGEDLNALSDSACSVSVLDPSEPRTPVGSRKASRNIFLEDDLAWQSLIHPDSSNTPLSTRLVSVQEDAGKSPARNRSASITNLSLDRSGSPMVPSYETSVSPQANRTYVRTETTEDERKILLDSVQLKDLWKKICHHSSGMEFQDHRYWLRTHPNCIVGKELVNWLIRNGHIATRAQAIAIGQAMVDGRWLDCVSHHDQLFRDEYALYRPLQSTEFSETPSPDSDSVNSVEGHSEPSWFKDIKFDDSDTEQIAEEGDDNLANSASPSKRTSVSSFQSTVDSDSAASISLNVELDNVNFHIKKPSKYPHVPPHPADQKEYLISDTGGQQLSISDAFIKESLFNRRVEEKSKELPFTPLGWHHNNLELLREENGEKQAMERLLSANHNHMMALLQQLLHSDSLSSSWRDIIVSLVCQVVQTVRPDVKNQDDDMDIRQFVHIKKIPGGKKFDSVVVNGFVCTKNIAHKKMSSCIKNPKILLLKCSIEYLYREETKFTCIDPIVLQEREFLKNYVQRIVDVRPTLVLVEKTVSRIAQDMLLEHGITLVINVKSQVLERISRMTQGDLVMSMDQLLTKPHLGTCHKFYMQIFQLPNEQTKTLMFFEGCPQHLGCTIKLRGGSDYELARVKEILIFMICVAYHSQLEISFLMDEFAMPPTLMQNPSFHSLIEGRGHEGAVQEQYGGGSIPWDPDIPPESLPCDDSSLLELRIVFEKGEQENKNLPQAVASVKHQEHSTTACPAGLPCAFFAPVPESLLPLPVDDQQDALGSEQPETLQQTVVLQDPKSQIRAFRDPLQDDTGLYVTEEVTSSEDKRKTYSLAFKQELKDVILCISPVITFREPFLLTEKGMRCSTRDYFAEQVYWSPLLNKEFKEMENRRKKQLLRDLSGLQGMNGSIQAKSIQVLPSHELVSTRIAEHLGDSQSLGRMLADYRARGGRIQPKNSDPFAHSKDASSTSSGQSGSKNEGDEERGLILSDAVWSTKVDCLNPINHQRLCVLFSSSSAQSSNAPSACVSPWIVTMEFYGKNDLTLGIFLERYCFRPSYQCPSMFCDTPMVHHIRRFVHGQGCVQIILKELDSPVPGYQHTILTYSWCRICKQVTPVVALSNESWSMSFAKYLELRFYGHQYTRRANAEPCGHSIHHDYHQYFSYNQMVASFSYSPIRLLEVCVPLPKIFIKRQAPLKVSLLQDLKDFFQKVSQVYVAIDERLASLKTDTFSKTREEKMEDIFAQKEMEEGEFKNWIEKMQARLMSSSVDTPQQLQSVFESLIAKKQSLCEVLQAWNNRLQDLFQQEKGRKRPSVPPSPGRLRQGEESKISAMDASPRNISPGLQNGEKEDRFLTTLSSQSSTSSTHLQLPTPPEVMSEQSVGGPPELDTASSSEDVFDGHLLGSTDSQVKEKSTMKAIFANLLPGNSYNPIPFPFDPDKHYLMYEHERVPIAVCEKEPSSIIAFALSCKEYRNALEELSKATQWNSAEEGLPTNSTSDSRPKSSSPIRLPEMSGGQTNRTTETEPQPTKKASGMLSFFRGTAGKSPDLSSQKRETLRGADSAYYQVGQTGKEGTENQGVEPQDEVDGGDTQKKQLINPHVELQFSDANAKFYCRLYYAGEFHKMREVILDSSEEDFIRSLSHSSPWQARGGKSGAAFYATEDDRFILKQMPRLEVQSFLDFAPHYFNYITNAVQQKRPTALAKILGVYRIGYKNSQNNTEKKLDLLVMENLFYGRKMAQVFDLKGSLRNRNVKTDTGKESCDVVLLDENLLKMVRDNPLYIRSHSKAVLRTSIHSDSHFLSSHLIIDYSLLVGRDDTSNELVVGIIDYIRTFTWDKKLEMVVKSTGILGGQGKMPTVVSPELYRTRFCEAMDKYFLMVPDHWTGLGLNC

[8] = target: Serine/threonine-protein kinase pim-2 (Homo sapiens) (UniProt Q9P1W9); assay: Inhibition of biotinylated ligand binding to wild-type human partial length PIM2 (M1 to E291 residues) expressed in bacterial expression system at 50 nM measured after 1 hr by kinomescan assay relative to control
[9] = target: cAMP-dependent protein kinase catalytic subunit alpha (Homo sapiens) (UniProt P17612); assay: Inhibition of biotinylated ligand binding to wild-type human partial length PKAC-alpha (G10 to F351 residues) expressed in bacterial expression system at 50 nM measured after 1 hr by kinomescan assay relative to control
[10] = target: Serine/threonine-protein kinase haspin (Homo sapiens) (UniProt Q8TF76); assay: Inhibition of biotinylated ligand binding to wild-type human partial length HASPIN (I452 to K798 residues) expressed in mammalian expression system at 50 nM measured after 1 hr by kinomescan assay relative to control
Serine/threonine-protein kinase haspin (Homo sapiens), sequence (Q8TF76 whole entry, the tested form may be a part): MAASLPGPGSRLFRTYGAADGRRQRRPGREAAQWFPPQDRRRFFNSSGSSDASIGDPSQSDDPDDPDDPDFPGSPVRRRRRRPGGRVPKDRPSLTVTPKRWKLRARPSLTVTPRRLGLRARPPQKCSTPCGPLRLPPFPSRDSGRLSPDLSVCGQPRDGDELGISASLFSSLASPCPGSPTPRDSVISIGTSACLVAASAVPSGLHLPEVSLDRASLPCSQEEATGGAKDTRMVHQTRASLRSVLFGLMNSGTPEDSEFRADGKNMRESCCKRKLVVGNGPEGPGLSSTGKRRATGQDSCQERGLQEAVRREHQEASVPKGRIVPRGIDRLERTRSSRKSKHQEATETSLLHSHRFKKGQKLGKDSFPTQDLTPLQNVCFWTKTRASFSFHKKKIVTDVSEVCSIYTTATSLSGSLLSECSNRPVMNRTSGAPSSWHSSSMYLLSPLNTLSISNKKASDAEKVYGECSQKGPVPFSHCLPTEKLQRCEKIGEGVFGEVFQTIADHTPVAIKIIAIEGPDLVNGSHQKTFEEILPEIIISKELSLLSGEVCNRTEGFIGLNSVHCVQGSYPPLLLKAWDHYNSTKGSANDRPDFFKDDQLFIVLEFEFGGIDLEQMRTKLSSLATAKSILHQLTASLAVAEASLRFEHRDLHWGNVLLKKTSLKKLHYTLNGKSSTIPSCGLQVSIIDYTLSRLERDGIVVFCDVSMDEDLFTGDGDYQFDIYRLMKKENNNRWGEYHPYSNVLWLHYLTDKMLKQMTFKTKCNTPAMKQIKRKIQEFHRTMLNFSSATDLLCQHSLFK

[11] = target: Serine/threonine-protein kinase MAK (Homo sapiens) (UniProt P20794); assay: Inhibition of biotinylated ligand binding to wild-type human partial length MAK (M1 to P314 residues) expressed in bacterial expression system at 50 nM measured after 1 hr by kinomescan assay relative to control
[12] = target: cAMP-dependent protein kinase catalytic subunit beta (Homo sapiens) (UniProt P22694); assay: Inhibition of biotinylated ligand binding to wild-type human full length PKAC-beta (M1 to F351 residues) expressed in bacterial expression system at 50 nM measured after 1 hr by kinomescan assay relative to control
[13] = target: Citron Rho-interacting kinase (Homo sapiens) (UniProt O14578); assay: Inhibition of biotinylated ligand binding to wild-type human partial length CIT (M68 to E432 residues) expressed in bacterial expression system at 50 nM measured after 1 hr by kinomescan assay relative to control
[14] = target: Hormonally up-regulated neu tumor-associated kinase (Homo sapiens) (UniProt P57058); assay: Inhibition of biotinylated ligand binding to wild-type human partial length HUNK (A31 to K354 residues) expressed in bacterial expression system at 50 nM measured after 1 hr by kinomescan assay relative to control
[15] = target: Protein-tyrosine kinase 2-beta (Homo sapiens) (UniProt Q14289); assay: Inhibition of biotinylated ligand binding to wild-type human full length PYK2 (M1 to E967 residues) expressed in bacterial expression system at 50 nM measured after 1 hr by kinomescan assay relative to control

Row | SMILES | pEC50 (MOLM-13) | pEC50 (OCI-AML-3) | pEC50 (MV4-11) | pEC50 (NRK) | pEC50 (H9c2) | inhibition [1] | inhibition [2] | inhibition [3] | inhibition [4] | inhibition [5] | pKd [6] | inhibition [7] | inhibition [8] | inhibition [9] | inhibition [10] | inhibition [11] | inhibition [12] | inhibition [13] | inhibition [14] | inhibition [15]
1 | CN(C)[C@@H]1CC[C@@]2(C)[C@@H](CC[C@@H]3[C@@H]2CC[C@]2(C)C(c4cccnc4)=CC[C@@H]32)C1 | 4.99 | 5.00 | 5.00 | 4.53 | 4.30 to 4.60 | – | – | – | – | – | – | – | – | – | – | – | – | – | – | –
2 | CN(C)[C@@H]1CC[C@@]2(C)[C@@H](CC[C@@H]3[C@@H]2CC[C@]2(C)C(c4ccc5cnccc5c4)=CC[C@@H]32)C1 | 5.41 | 5.57 | 5.39 | 5.15 | 4.90 to 5.19 | – | – | – | – | – | – | – | – | – | – | – | – | – | – | –
3 | CN(C)[C@@H]1CC[C@@]2(C)[C@@H](CC[C@@H]3[C@@H]2CC[C@]2(C)C(c4cncc(Cl)c4)=CC[C@@H]32)C1 | 4.95 | 5.12 | 5.07 | 4.69 | 4.60 to 4.90 | > 80% | > 80% | > 80% | > 80% | > 80% | 7.89 | – | – | – | – | – | – | – | – | –
4 | CN(C)[C@@H]1CC[C@@]2(C)[C@@H](CC[C@@H]3[C@@H]2CC[C@]2(C)C(c4ccc5ccncc5c4)=CC[C@@H]32)C1 | 5.05 | 5.12 | 5.26 | 4.94 | 4.60 to 4.90 | – | – | – | > 80% | > 80% | 7.74 | > 80% | > 80% | > 80% | > 80% | > 80% | > 80% | > 80% | > 80% | > 80%
